Tested on: Fibroblast
Test: Multiplex assay against human fibroblast
Assay type: toxicity, cell-based
Outline: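 Compound was added to live cells that had been stained at seeding with Hoechst33342, BioTracker Green Microtubule Cytoskeleton Dye, MitoTracker Red and Annexin V Alexa Fluor 680, and imaging followed on a CQ1 microscope at 37°C and 5% CO2. CellPathfinder machine-learning gating divided cells into Hoechst high-intensity objects or normal cells, normal cells into healthy, pyknosed or fragmented nuclei, and pyknosed cells into mitotic or apoptotic. Tubulin, mitochondrial-mass and membrane-permeability phenotypes are per cents of healthy-nucleus cells.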

[1] = 12 h, 1 µM, compound concentration 1 uM, replicate 1
[2] = 12 h, 1 µM, compound concentration 1 uM, replicate 2
[3] = 12 h, 10 µM, compound concentration 10 uM, replicate 1
[4] = 12 h, 10 µM, compound concentration 10 uM, replicate 2
[5] = 24 h, 1 µM, compound concentration 1 uM, replicate 1
[6] = 24 h, 1 µM, compound concentration 1 uM, replicate 2
[7] = 24 h, 10 µM, compound concentration 10 uM, replicate 1
[8] = 24 h, 10 µM, compound concentration 10 uM, replicate 2
[9] = 48 h, 1 µM, compound concentration 1 uM, replicate 1
[10] = 48 h, 1 µM, compound concentration 1 uM, replicate 2
[11] = 48 h, 10 µM, compound concentration 10 uM, replicate 1
[12] = 48 h, 10 µM, compound concentration 10 uM, replicate 2

CC(/C=C1\SC(=S)N(CCCC(=O)Nc2ccc(C(=O)O)c(O)c2)C1=O)=C\c1ccccc1
Population Apoptotic (%) [1]: 50%
Population Fragmented Nuclei (%) [1]: 14%
Population Healthy Nuclei (%) [1]: 71%
Population Hoechst High Intensity Objects (%) [1]: 2%
Population Membrane Permeable-Phenotype (%) [1]: 0%
Population Mitochondria Different-Phenotype (%) [1]: 2%
Population Mitotic Cells (%) [1]: 50%
Population Normal (%) [1]: 97%
Population Pyknosed Nuclei (%) [1]: 13%
Population Tubulin-Different-Phenotype (%) [1]: 28%
Total Cell Count [1]: 206
Population Apoptotic (%) [2]: 33%
Population Fragmented Nuclei (%) [2]: 19%
Population Healthy Nuclei (%) [2]: 60%
Population Hoechst High Intensity Objects (%) [2]: 3%
Population Membrane Permeable-Phenotype (%) [2]: 13%
Population Mitochondria Different-Phenotype (%) [2]: 9%
Population Mitotic Cells (%) [2]: 66%
Population Normal (%) [2]: 96%
Population Pyknosed Nuclei (%) [2]: 19%
Population Tubulin-Different-Phenotype (%) [2]: 54%
Total Cell Count [2]: 157
Population Apoptotic (%) [3]: 56%
Population Fragmented Nuclei (%) [3]: 15%
Population Healthy Nuclei (%) [3]: 70%
Population Hoechst High Intensity Objects (%) [3]: 2%
Population Membrane Permeable-Phenotype (%) [3]: 0%
Population Mitochondria Different-Phenotype (%) [3]: 5%
Population Mitotic Cells (%) [3]: 43%
Population Normal (%) [3]: 97%
Population Pyknosed Nuclei (%) [3]: 13%
Population Tubulin-Different-Phenotype (%) [3]: 44%
Total Cell Count [3]: 123
Population Apoptotic (%) [4]: 40%
Population Fragmented Nuclei (%) [4]: 19%
Population Healthy Nuclei (%) [4]: 48%
Population Hoechst High Intensity Objects (%) [4]: 4%
Population Membrane Permeable-Phenotype (%) [4]: 8%
Population Mitotic Cells (%) [4]: 59%
Population Normal (%) [4]: 95%
Population Pyknosed Nuclei (%) [4]: 31%
Population Tubulin-Different-Phenotype (%) [4]: 54%
Total Cell Count [4]: 122
Population Apoptotic (%) [5]: 54%
Population Fragmented Nuclei (%) [5]: 17%
Population Healthy Nuclei (%) [5]: 72%
Population Hoechst High Intensity Objects (%) [5]: 1%
Population Membrane Permeable-Phenotype (%) [5]: 2%
Population Mitochondria Different-Phenotype (%) [5]: 4%
Population Mitotic Cells (%) [5]: 45%
Population Normal (%) [5]: 98%
Population Pyknosed Nuclei (%) [5]: 10%
Population Tubulin-Different-Phenotype (%) [5]: 25%
Total Cell Count [5]: 208
Population Apoptotic (%) [6]: 33%
Population Healthy Nuclei (%) [6]: 63%
Population Hoechst High Intensity Objects (%) [6]: 2%
Population Membrane Permeable-Phenotype (%) [6]: 5%
Population Mitochondria Different-Phenotype (%) [6]: 12%
Population Mitotic Cells (%) [6]: 66%
Population Normal (%) [6]: 97%
Population Pyknosed Nuclei (%) [6]: 19%
Population Tubulin-Different-Phenotype (%) [6]: 44%
Total Cell Count [6]: 144
Population Apoptotic (%) [7]: 66%
Population Fragmented Nuclei (%) [7]: 11%
Population Healthy Nuclei (%) [7]: 81%
Population Hoechst High Intensity Objects (%) [7]: 0%
Population Membrane Permeable-Phenotype (%) [7]: 0%
Population Mitochondria Different-Phenotype (%) [7]: 4%
Population Mitotic Cells (%) [7]: 33%
Population Normal (%) [7]: 99%
Population Pyknosed Nuclei (%) [7]: 7%
Population Tubulin-Different-Phenotype (%) [7]: 25%
Total Cell Count [7]: 119
Population Apoptotic (%) [8]: 53%
Population Fragmented Nuclei (%) [8]: 20%
Population Healthy Nuclei (%) [8]: 53%
Population Hoechst High Intensity Objects (%) [8]: 4%
Population Membrane Permeable-Phenotype (%) [8]: 11%
Population Mitotic Cells (%) [8]: 46%
Population Normal (%) [8]: 95%
Population Pyknosed Nuclei (%) [8]: 26%
Population Tubulin-Different-Phenotype (%) [8]: 70%
Total Cell Count [8]: 120
Population Apoptotic (%) [9]: 78%
Population Fragmented Nuclei (%) [9]: 24%
Population Healthy Nuclei (%) [9]: 66%
Population Hoechst High Intensity Objects (%) [9]: 3%
Population Membrane Permeable-Phenotype (%) [9]: 1%
Population Mitochondria Different-Phenotype (%) [9]: 2%
Population Mitotic Cells (%) [9]: 21%
Population Normal (%) [9]: 96%
Population Pyknosed Nuclei (%) [9]: 9%
Population Tubulin-Different-Phenotype (%) [9]: 31%
Total Cell Count [9]: 216
Population Apoptotic (%) [10]: 45%
Population Fragmented Nuclei (%) [10]: 29%
Population Healthy Nuclei (%) [10]: 56%
Population Hoechst High Intensity Objects (%) [10]: 1%
Population Membrane Permeable-Phenotype (%) [10]: 7%
Population Mitochondria Different-Phenotype (%) [10]: 6%
Population Mitotic Cells (%) [10]: 54%
Population Normal (%) [10]: 98%
Population Pyknosed Nuclei (%) [10]: 14%
Population Tubulin-Different-Phenotype (%) [10]: 44%
Total Cell Count [10]: 159
Population Apoptotic (%) [11]: 46%
Population Fragmented Nuclei (%) [11]: 18%
Population Healthy Nuclei (%) [11]: 69%
Population Hoechst High Intensity Objects (%) [11]: 0%
Population Membrane Permeable-Phenotype (%) [11]: 0%
Population Mitochondria Different-Phenotype (%) [11]: 1%
Population Mitotic Cells (%) [11]: 53%
Population Normal (%) [11]: 100%
Population Pyknosed Nuclei (%) [11]: 12%
Population Tubulin-Different-Phenotype (%) [11]: 33%
Total Cell Count [11]: 124
Population Apoptotic (%) [12]: 59%
Population Fragmented Nuclei (%) [12]: 34%
Population Healthy Nuclei (%) [12]: 46%
Population Hoechst High Intensity Objects (%) [12]: 3%
Population Membrane Permeable-Phenotype (%) [12]: 5%
Population Mitochondria Different-Phenotype (%) [12]: 5%
Population Mitotic Cells (%) [12]: 40%
Population Normal (%) [12]: 96%
Population Pyknosed Nuclei (%) [12]: 19%
Population Tubulin-Different-Phenotype (%) [12]: 58%
Total Cell Count [12]: 118

From ChEMBL document CHEMBL5058577, “EUbOPEN Chemogenomics Library 2 (Multiplex)” (2022)
